Experimental data from ChEMBL document CHEMBL1158813, “Diastereomeric quinolinone alkaloids from the marine-derived fungus Penicillium janczewskii” (2005).

What was measured:
Type in all cases: functional
Conditions in all cases: read-out: Activity
A549 = experiment: Cytotoxicity against human A549 cells assessed as cell viability at 10 ug/mL by SRB assay
How it was run: (§1)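 SRB assay. Cells were plated at 5000–10 000 cells/well, depending on doubling time, and grown 24 h before compound addition. Compounds were dissolved in MeOH or DMSO and tested at 1 µg per 100 µL well (10 µg/mL) in complete medium for 48 h. Cells were fixed with cold TCA for 30 min on ice, at 10% final for adherent cells and 16% for suspension cells. Plates were stained with 0.4% SRB in 1% acetic acid for 10 min at room temperature, dye was solubilized in 10 mM Tris/KOH pH 10.5, and A550 was read.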

MDA-MB-231 = experiment: Cytotoxicity against human MDA-MB-231 cells assessed as cell viability at 10 ug/mL by SRB assay; how it was run: as §1
SK-MEL-2 = experiment: Cytotoxicity against human SK-MEL-2 cells assessed as cell viability at 10 ug/mL by SRB assay; how it was run: as §1
CAKI-1 = experiment: Cytotoxicity against human Caki1 cells assessed as cell viability at 10 ug/mL by SRB assay; how it was run: as §1
DU-145 = experiment: Cytotoxicity against human DU145 cells assessed as cell viability at 10 ug/mL by SRB assay; how it was run: as §1
K562 = experiment: Cytotoxicity against human K562 cells assessed as cell viability at 10 ug/mL by SRB assay; how it was run: as §1
HT-29 = experiment: Cytotoxicity against human HT-29 cells assessed as cell viability at 10 ug/mL by SRB assay; how it was run: as §1
SK-OV-3 = experiment: Cytotoxicity against human SKOV3 cells assessed as cell viability at 10 ug/mL by SRB assay; how it was run: as §1

| Structure (SMILES) | viability at 10 µg/mL (A549) | viability at 10 µg/mL (MDA-MB-231) | viability at 10 µg/mL (SK-MEL-2) | viability at 10 µg/mL (CAKI-1) | viability at 10 µg/mL (DU-145) | viability at 10 µg/mL (K562) | viability at 10 µg/mL (HT-29) | viability at 10 µg/mL (SK-OV-3) |
| --- | --- | --- | --- | --- | --- | --- | --- | --- |
| COc1ccc([C@@]2(O)c3ccccc3NC(=O)[C@@H]2O)cc1 | 56.8% | 31.8% | 39% | 65.1% | 48.4% | 36.6% | 32.8% | 8.1% |
| COc1ccc([C@@]2(O)c3ccccc3NC(=O)[C@H]2O)cc1 | 56.3% | 52.9% | 55.2% | 80.3% | 50.6% | 52.4% | 58.8% | 44.6% |
| COc1ccc([C@@]2(O)c3c(ccc(CC=C(C)C)c3O)NC(=O)[C@@H]2OC)cc1 [PENIPREQUINOLONE] | – | 8.4% | – | – | 30.8% | – | 4% | 20.2% |
